Assay results published in ChEMBL document CHEMBL1155427, “Dopamine receptor ligands. Part 18: (1) modification of the structural skeleton of indolobenzazecine-type dopamine receptor antagonists” (J Med Chem, 2010).
Calls of active or inactive are those of the source. The rule behind the calls is not given here.

Experiments:
[1] = target: T1, D(4) dopamine receptor (Homo sapiens, UniProt P21917); assay: Displacement of [3H]radioligand from human recombinant dopamine D4.4 receptor expressed in CHO cells by microplate scintillation counting; format: cell-based
T1 sequence (P21917 whole entry): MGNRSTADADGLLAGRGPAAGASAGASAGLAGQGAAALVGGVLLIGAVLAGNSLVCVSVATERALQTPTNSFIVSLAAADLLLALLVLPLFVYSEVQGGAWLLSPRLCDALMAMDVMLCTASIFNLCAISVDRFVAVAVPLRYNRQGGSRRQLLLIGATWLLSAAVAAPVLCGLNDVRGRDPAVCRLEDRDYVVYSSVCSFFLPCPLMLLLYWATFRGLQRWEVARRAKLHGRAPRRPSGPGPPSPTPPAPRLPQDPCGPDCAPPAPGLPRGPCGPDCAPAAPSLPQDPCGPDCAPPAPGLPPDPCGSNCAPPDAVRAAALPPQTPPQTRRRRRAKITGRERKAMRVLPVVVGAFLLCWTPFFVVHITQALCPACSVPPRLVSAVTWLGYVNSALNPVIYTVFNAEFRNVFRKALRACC
Method in brief: (§1)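 Human D2L or D3 receptor stably expressed in HEK cells, or D4.4 in CHO cells. Competition binding against [3H]spiperone as the D2-like radioligand. Ki values in nM are means of two or three experiments, each run in triplicate, ± SEM.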

[2] = target: T2, D(1A) dopamine receptor (Homo sapiens, UniProt P21728); assay: Antagonist activity at human dopamine D1 receptor expressed in HEK293 cells assessed as inhibition of SKF-38393-induced calcium influx; format: functional, cell-based
T2 sequence (P21728 whole entry): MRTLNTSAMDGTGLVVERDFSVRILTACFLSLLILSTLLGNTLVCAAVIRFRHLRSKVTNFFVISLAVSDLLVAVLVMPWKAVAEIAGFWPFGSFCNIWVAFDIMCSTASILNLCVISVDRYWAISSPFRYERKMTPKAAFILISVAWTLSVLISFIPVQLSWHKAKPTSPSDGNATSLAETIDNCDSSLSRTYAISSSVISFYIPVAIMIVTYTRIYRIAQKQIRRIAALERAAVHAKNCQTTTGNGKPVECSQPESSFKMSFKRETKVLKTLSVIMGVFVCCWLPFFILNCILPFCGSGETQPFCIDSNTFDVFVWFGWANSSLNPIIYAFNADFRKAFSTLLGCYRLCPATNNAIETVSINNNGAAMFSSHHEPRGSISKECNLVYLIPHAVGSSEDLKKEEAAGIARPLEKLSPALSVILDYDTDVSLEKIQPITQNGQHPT
Method in brief: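 HEK293 cells stably expressing the human D1 receptor were loaded with a fluorescent dye. Cells were preincubated with rising concentrations of test ligand, then SKF 38393 agonist was injected. Ca2+-induced fluorescence was read on a microplate reader.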

[3] = target: T3, D(2) dopamine receptor (Homo sapiens, UniProt P14416); assay: Antagonist activity at human dopamine D2L receptor expressed in HEK293 cells assessed as inhibition of quinpirole-induced calcium influx
T3 sequence (P14416 whole entry): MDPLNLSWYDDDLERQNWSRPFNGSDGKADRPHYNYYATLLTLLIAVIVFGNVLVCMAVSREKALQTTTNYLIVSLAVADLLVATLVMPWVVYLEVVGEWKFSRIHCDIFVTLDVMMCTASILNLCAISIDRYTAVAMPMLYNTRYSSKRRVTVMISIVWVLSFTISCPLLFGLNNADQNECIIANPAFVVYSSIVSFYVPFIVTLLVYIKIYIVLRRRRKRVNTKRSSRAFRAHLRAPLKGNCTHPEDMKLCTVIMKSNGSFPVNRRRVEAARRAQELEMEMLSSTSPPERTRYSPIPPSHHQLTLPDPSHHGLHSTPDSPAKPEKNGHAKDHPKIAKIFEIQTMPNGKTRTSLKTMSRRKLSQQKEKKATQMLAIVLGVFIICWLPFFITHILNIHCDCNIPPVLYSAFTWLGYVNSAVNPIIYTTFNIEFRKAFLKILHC

[4] = target: T2, D(1A) dopamine receptor; assay: Displacement of [3H]SCH23390 from human recombinant dopamine D1 receptor expressed in HEK293 cells by microplate scintillation counting; format: cell-based
Method in brief: (§2)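 Human D1 or D5 receptor stably expressed in HEK cells. Ki values in nM are means of two or three experiments, each run in triplicate, ± SEM.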

[5] = target: T3, D(2) dopamine receptor; assay: Displacement of [3H]spiperone from human recombinant dopamine D2L receptor expressed in HEK293 cells by microplate scintillation counting; format: cell-based; method in brief: as §1
[6] = target: D(3) dopamine receptor (Homo sapiens, UniProt P35462); assay: Displacement of [3H]radioligand from human recombinant dopamine D3 receptor expressed in HEK293 cells by microplate scintillation counting; format: cell-based; method in brief: as §1
Chain of D(3) dopamine receptor (P35462 whole entry): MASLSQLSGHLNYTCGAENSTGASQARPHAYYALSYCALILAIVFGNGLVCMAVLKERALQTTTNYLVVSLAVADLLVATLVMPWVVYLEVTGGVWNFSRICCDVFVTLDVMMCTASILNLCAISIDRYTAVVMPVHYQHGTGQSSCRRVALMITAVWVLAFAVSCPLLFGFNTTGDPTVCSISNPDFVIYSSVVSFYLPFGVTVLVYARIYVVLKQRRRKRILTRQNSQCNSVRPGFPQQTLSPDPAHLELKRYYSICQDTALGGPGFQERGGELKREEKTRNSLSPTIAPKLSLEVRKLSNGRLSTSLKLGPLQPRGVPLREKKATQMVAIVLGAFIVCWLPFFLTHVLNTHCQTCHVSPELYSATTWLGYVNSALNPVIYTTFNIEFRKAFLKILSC

[7] = target: D(1B) dopamine receptor (Homo sapiens, UniProt P21918); assay: Displacement of [3H]radioligand from human recombinant dopamine D5 receptor expressed in HEK293 cells by microplate scintillation counting; format: cell-based; method in brief: as §2
Chain of D(1B) dopamine receptor (P21918 whole entry): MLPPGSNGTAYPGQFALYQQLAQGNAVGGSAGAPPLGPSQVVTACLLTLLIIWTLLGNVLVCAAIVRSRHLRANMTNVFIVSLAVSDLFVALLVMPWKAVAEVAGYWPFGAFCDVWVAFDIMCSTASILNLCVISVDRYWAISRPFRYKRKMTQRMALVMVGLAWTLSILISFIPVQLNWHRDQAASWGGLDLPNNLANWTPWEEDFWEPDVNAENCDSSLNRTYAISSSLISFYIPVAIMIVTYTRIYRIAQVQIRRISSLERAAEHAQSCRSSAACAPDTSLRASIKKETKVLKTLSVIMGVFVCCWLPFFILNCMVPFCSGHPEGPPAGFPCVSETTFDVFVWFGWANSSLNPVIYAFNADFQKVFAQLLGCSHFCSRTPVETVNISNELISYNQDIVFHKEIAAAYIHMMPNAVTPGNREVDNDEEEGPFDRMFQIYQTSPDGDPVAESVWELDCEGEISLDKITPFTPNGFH

[8] = Selectivity for dopamine D5 receptor over dopamine D1 receptor

Compound: c1ccc2c(c1)CCN1Cc3cccc4[nH]cc(c34)C21 (centres undefined)
- Ki [1]: > 10000 nM
- Activity [2]: Active
- Activity [3]: Active

Compound: CN1CCc2ccccc2Cc2[nH]c3ccccc3c2CC1
- Activity [2]: Active
- Activity [3]: Active

Compound: CN1CCc2ccccc2Cc2c([nH]c3ccccc23)CC1
- Ki [4]: 28.5 nM
- Ki [5]: 55.1 nM
- Ki [6]: 513 nM
- Ki [1]: 225 nM
- Ki [7]: 10.3 nM
- Activity [2]: Active
- Activity [3]: Active

Compound: CN1CCc2ccccc2Cc2c[nH]c3cccc(c23)CC1
- Ki [4]: 4.2 nM
- Ki [5]: 4 nM
- Ki [6]: 42.9 nM
- Ki [1]: 39.1 nM
- Ki [7]: 2.5 nM
- Activity [2]: Active
- Activity [3]: Active

Compound: c1ccc2c(c1)CCN1CCc3cccc4[nH]cc(c34)C21 (centres undefined)
- Ki [4]: 1840 nM
- Ki [5]: 4460 nM
- Ki [6]: > 10000 nM
- Ki [1]: > 10000 nM
- Ki [7]: 1520 nM
- Activity [2]: Active
- Activity [3]: Active

Compound: CN1Cc2ccccc2[C@@H]2c3cccc4[nH]cc(c34)C[C@H]21
- Selectivity ratio [8]: 10

Compound: CN1CCc2ccccc2Cc2c[nH]c3cccc(c23)C1
- Ki [4]: > 10000 nM
- Ki [5]: > 10000 nM
- Ki [6]: > 10000 nM
- Ki [1]: > 10000 nM
- Ki [7]: > 10000 nM

Compound: c1ccc2c(c1)CCN1CCc3[nH]c4ccccc4c3C21 (centres undefined)
- Ki [4]: 2100 nM
- Ki [5]: 1480 nM
- Ki [6]: > 10000 nM
- Ki [1]: > 10000 nM
- Ki [7]: > 10000 nM
- Activity [2]: Active
- Activity [3]: Active
